The test system of the data set is MS2 coat protein. As to the kind of experiment: apparent Kd, MS2 coat protein; higher = weaker binding; RNA-MaP array; FMN 200 µM where present. The essentials:
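Designs were transcribed by stalled E. coli RNA polymerase on Illumina sequencing-chip clusters. They were titrated with SNAP-549-labelled MS2 coat protein from 0.7 or 1.5 nM, doubling to 3 µM, without and then with constant ligand. Buffer: 100 mM Tris-HCl pH 7.5, 80 mM KCl, 4 mM MgCl2, BSA, DTT, yeast tRNA, Tween-20. Green signal was normalised to red-channel RNA signal and control-cluster median Fmax. Apparent Kd is the median of filtered per-cluster binding-curve fits.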

The mark [1] stands for this setting: designed as: OFF switch for flavin mononucleotide, no ligand.
[2] abbreviates: ligand present: flavin mononucleotide, designed as: OFF switch for flavin mononucleotide.
The mark [3] stands for this setting: designed as: ON switch for flavin mononucleotide, no ligand.
The mark [4] stands for this setting: ligand present: flavin mononucleotide, designed as: ON switch for flavin mononucleotide.

Here are results for 20 sequences from the EternaBench riboswitch data.

The term apparent Kd denotes a dissociation constant that holds for the conditions of the assay.

Take “AAAUGAUGAGGAUAUACAUGAGGAUCACCCAUGUGUAAAAAUAAAUACACAAAAGAAAGUAGAAGGCAUCAAAA”: the “apparent Kd” value runs as follows: under setting [1], 31.6 nM; under setting [2], 124 nM.

Turning to “GUGGUUGUCGUAGGAUAUGUAGGAUAUUCCUACAUGAGGAUCACCCAUGUUCGCAUGGAAGAAGGACAGAAGGACGAUGACCAG”, the “apparent Kd” value turned out to be 801 nM under setting [3] and 22.7 nM under setting [4].

As to “UGCUGUGUCAGAGGAUAUCUACUAAUAAUCCAUUGCAAAUAGCGAUGGACAUGAGGAUCACCCAUGUAGAAGGCUGUCACAGCA”, the “apparent Kd” value was 110 nM under setting [1] and 120 nM under setting [2].

For “GUUAUAACAGUCAGGAUAUUUAAGCUUAUCGAGCUAGAGAAGGGACAUGAGGAUCACCCAUGUAGCCUCGUUAG”, the “apparent Kd” value is, setting by setting: under setting [1], 16 nM; under setting [2], 17.1 nM.

With “GUUUAGUGAGGAUAUGUGGCUUCGAUCGUGCGCGGUCGGCUACAGAAGGCACAUGAGGAUCACCCAUGUUCCUC”, the “apparent Kd” value under setting [1] came to 37.1 nM and the “apparent Kd” value under setting [2] was found to be 506 nM.

Regarding “ACGGAACAUGAGGAUCACCCAUGUAUCUGAAAUAUGGACUCACAGGAUAUCCAGAGUUGCCAAUCGGAGAAGGGUGACUCCAGA”, the “apparent Kd” value by setting is: under setting [3], 20.1 nM; under setting [4], 16.7 nM.

Consider “UUAAUUAAUUAGAAGGCAUGUCAUAAGACAUGAGGAUCACCCAUGUAGUUAAGGCGAAAGCCGCAUGAGGAUAUAUAAAUAUAU”, for which the “apparent Kd” value reads like this: under setting [3], 552 nM; under setting [4], 319 nM.

For “AAGAGAAGAACUGAGGAUAUCAGGGAUGGUACAUGAGGAUCACCCAUGUUGGCAAGCGAAGAAACUGAGAAGGCAGAGAAGAAGAA”, the “apparent Kd” value was 80.3 nM under setting [3] and 48.1 nM under setting [4].

For the sequence “GUGACGAAUGUAGGAUAUGCUGAGGAAUACUCAGCAGAAGGACAUGAGGAUCACCCAUGUCAUCCUAAUAAUAAAUAACGUCAC”, the “apparent Kd” value stood at 12.3 nM under setting [1] and 17.4 nM under setting [2].

For “GGAGCCGGCCUAGGAUAUUUCAUAAUAUUACAUGAGGAUCACCCAUGUAGGCCAGAAGGCCUUGGGAAGAAGGAGGUCGGCUCC”, the “apparent Kd” value under setting [3] came out at 42.6 nM and the “apparent Kd” value under setting [4] worked out at 15.9 nM.

In the case of “AAAUAACCUAGCAAAAUUUCCUCACAUGAGGAUCACCCAUGUAGAAGGCUGUCCUAAAAUAGGACAGAGGAUAUACGUGCUAGG”, the “apparent Kd” value came to 6.82 nM under setting [1] and 107 nM under setting [2].

Regarding “AUCAGCUCGACAGGAUAUACAUCACUGCUUCGGCAGUGUAUCUUAAUAACAUGAGGAUCACCCAUGUAGAAGGGUCGAGCUGAU”, the “apparent Kd” value turned out to be 17.8 nM under setting [1] and 31.6 nM under setting [2].

Turning to “CGUGUCAUCGAGAAGGCCUCAACAUGAGGAUCACCCAUGUUGUAAUAUGGGAGGAUAUCGAUGAUACAGCUACGUUUCGUAGCC”, the “apparent Kd” value is, setting by setting: under setting [3], 19.5 nM; under setting [4], 6.48 nM.

Take “CACGUACAUGAGGAUCACCCAUGUUAGGAUAUGCCGGGUUAGAGCCAACUAAAAACCCGUAGAAGGGACGAAAC”: the “apparent Kd” value under setting [1] came to 23.1 nM and the “apparent Kd” value under setting [2] is 25.3 nM.

On to “GCGUUCUUGUAGAAGGUACAUAAAAUCUAUUUUUAACACAUGAAACAUGAGGAUCACCCAUGUUGUAAGGAUAUACAUGAACGC”, for which the “apparent Kd” value was found to be 7.03 nM under setting [3] and 5.88 nM under setting [4].

As for “CUAUAGAUAUCAGGAUAUCUAUUUCCAACAUGAGGAUCACCCAUGUUGAGGAUCACCCAUGUAAAGGAGAAGGGAUAUCUAUAG”, the “apparent Kd” value by setting is: under setting [3], 69.1 nM; under setting [4], 16.4 nM.

Consider “UUUUAACAUGAGGAUCACCCAUGUGAGGAUAUCGAAAUUUAUAUUAAUAUUAUUAUUACGAGAAGGCACAUUUU”, for which the “apparent Kd” value under setting [1] turned out to be 71.9 nM and the “apparent Kd” value under setting [2] was 91.1 nM.

With “GCCAUCGCGUGAGGAUAUGCUCCGGUUUCCGGAGCAGAAGGCAUGUCAUAAGACAUGAGGAUCACCCAUGUAGUUAAGAUGGCA”, the “apparent Kd” value runs as follows: under setting [3], 238 nM; under setting [4], 9.79 nM.

For the sequence “CGUAACUGCAUAGGAUAUUGUUACAUGAGGAUCACCCAUGUUUUUCGGAUUAUUUAUCUACUUAGCAAGAAGGAUGGAGUUACG”, the “apparent Kd” value reads like this: under setting [3], 6.82 nM; under setting [4], 4.74 nM.

In the case of “ACUAAUAGAGGAUAUACAGUUUAUUACAUGAGGAUCACCCAUGUUCUUCAAUGUAUAUAAGUAGAAGGCUAUGGAA”, the “apparent Kd” value under setting [1] came to 43.3 nM and the “apparent Kd” value under setting [2] was 187 nM.
